Measurements from different studies.
Converted amounts (≈) assume the structure as drawn.
Organism: Mycobacterium tuberculosis
Effect on: microbial growth
Strain: H37RV

COc1ccc(-c2cc(C(F)(F)F)c3c(N)c(C(=O)Nc4cccc(C)c4C)sc3n2)cc1OC — IC50: > 100 µM
O=c1c2cc(Cl)ncc2[nH]c(=S)n1Cc1cccnc1 — MIC90: 17.6 µM (≈ 5.36 µg/mL)
NCC[C@H](O)C(=O)N[C@@H]1C[C@H](N)[C@@H](O[C@H]2O[C@H](CN)[C@@H](O)[C@H](O)[C@H]2O)[C@H](O)[C@H]1O[C@H]1O[C@H](CO)[C@@H](O)[C@H](N)[C@H]1O — inhibition (2.5 µg/mL): ~90%
CCc1ccc(CCNc2cc(-c3ccccn3)nc3nnc(C4CC4)n23)cc1 — MIC (5 days): 17 to 50 µM (≈ 6.54 to 19.2 µg/mL)
NC(=O)c1cncc(Cn2c(=S)[nH]c3cc(CO)c(Cl)cc3c2=O)c1 — MIC90: 17.2 µM (≈ 6.48 µg/mL)
COc1ccc(-c2cc(C(F)(F)F)c3cc(C(=O)NC(C)c4ccccc4)sc3n2)cc1 (stereo not drawn) — IC50: 2.5 µM
O=c1[nH]c2cc(CO)c(Cl)cc2c(=O)n1Cc1cccnc1 — MIC90: > 100 µM
COc1ccc(-c2cc(C(F)(F)F)c3c(N)c(C(=O)Nc4ccc(C)c(C)c4)sc3n2)cc1 — IC50: > 100 µM
Fc1ccc(CCOc2cc(-c3ccccn3)nc3nncn23)cc1 — MIC: > 100 µM
